Measurements published in ChEMBL document CHEMBL1938298, “Synthesis and characterization of [¹²⁵I]2-iodo N-[(S)-{(S)-1-methylpiperidin-2-yl}(phenyl)methyl]3-trifluoromethyl-benzamide as novel imaging probe for glycine transporter 1” (Bioorg Med Chem, 2011).
Activity calls are given as the source filed them. The rule behind the calls is not given here.

Assays:
Intestine = test: Drug uptake in ddY mouse intestine at 11.1 kBq, iv after 0.5 min by gamma counting; type: ADME, organism-based; settings: in vivo
Summary of the method: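 Male ddY mice (6 weeks, 30–35 g) received about 11.1 kBq [125I]tracer in 0.1 mL i.v. via tail vein. Killed at set times, organs dissected and weighed, radioactivity gamma counted. Reported as % injected dose/g tissue, mean ± SD, n = 5–6.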

Mus musculus [1] = test: In vivo binding affinity to GlyT1 in ddY mouse brain thalamus at 33.3 kBq, iv after 30 mins in presence of N-Me-SSR504734 2 mg/kg, iv administered 15 mins prior to compound administration relative to control; type: functional
Stomach [2] = test: Drug uptake in ddY mouse stomach at 11.1 kBq, iv after 180 min by gamma counting; type: ADME, organism-based; settings: in vivo, 3 h
Summary of the method: (§1)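 Male ddY mice (6 weeks, 30–35 g) were given about 11.1 kBq of [125I]tracer in 0.1 mL i.v. via the tail vein. At each time point the animals were killed and organs dissected, weighed and gamma-counted. Uptake is expressed as % injected dose per gram of tissue, mean ± SD, n = 5–6.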

Mus musculus [3] = test: In vivo binding affinity to GlyT1 in ddY mouse brain midbrain at 33.3 kBq, iv after 30 mins in presence of nonradioactive compound 2 mg/kg, iv administered 15 mins prior to compound administration relative to control; type: functional
Liver [4] = test: Drug uptake in ddY mouse liver at 11.1 kBq, iv after 60 min by gamma counting; type: ADME, organism-based; settings: in vivo, 1 h; summary of the method: as §1
Liver [5] = test: Drug uptake in ddY mouse liver at 11.1 kBq, iv after 5 min by gamma counting; type: ADME, organism-based; settings: in vivo; summary of the method: as §1
Stomach [6] = test: Drug uptake in ddY mouse stomach at 11.1 kBq, iv after 0.5 min by gamma counting; type: ADME, organism-based; settings: in vivo; summary of the method: as §1
[7] = molecular target: T1, Sodium- and chloride-dependent glycine transporter 1 (Rattus norvegicus) (UniProt P28572); test: Binding affinity to GlyT1 in rat brain medullary region at 0.03 to 0.04 nM preincubated for 20 mins in binding buffer before compound addition measured after 30 mins by autoradiography in presence of GlyT1 inhibitor N-Me-SSR504734 relative to control; type: tissue-based; settings: tested as the 125I-labelled form
T1 sequence (whole entry): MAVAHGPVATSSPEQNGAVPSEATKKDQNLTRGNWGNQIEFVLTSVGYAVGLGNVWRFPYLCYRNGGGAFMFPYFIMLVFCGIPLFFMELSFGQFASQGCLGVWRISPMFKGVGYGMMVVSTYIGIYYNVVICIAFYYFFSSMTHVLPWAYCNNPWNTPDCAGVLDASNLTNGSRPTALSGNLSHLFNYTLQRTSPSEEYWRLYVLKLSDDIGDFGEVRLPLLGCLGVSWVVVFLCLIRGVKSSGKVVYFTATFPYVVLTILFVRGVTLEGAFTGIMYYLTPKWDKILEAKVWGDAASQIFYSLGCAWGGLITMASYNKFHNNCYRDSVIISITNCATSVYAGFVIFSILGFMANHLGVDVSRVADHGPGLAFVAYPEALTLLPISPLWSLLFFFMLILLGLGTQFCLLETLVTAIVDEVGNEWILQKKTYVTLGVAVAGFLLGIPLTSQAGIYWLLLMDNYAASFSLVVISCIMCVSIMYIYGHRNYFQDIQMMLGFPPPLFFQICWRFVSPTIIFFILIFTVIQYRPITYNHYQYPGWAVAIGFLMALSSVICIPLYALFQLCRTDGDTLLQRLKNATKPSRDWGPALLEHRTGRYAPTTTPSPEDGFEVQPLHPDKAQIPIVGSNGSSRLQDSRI
Summary of the method: (§2)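 Rat brain sagittal sections (20 µm) preincubated 20 min at 25 °C in Tris-HCl buffer pH 7.5 (NaCl, KCl, MgCl2, CaCl2), then 30 min at 25 °C with [125I] tracer (100 kBq, 0.03–0.04 nM) plus competitor (10 µM; glycine 1 or 10 mM). Cold washes, imaging plate 3 days, ROI PSL minus background per mm². % control from ≥triplicate slices, three rats.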

Mus musculus [8] = test: In vivo binding affinity to GlyT1 in ddY mouse brain hippocampus at 200 kBq, iv after 60 mins by autoradiography relative to control; type: functional, organism-based; settings: tested as the 125I-labelled form
Summary of the method: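 Ex vivo autoradiography in mice given 200 kBq [125I]tracer i.v. and killed at 60 min. Brains were removed, frozen on dry ice and cut into 20 µm sagittal cryosections, which were exposed to an imaging plate for 7 days. Regional signal was quantified as PSL/mm² (n = 5) and compared to control by Kruskal–Wallis with Dunn's post-test.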

[9] = molecular target: T1, Sodium- and chloride-dependent glycine transporter 1 (Rattus norvegicus); test: Binding affinity to GlyT1 in rat brain striatum at 0.03 to 0.04 nM preincubated for 20 mins in binding buffer before compound addition measured after 30 mins by autoradiography in presence of 10 mM GlyT1 substrate glycine relative to control; type: tissue-based; settings: tested as the 125I-labelled form
Mus musculus [10] = test: In vivo binding affinity to GlyT1 in ddY mouse brain striatum at 33.3 kBq, iv after 60 mins in presence of SSR504734 2 mg/kg, iv administered 15 mins prior to compound administration relative to control; type: functional, organism-based; design: dose 2 mg/kg; settings: tested as the 125I-labelled form
Mus musculus [11] = test: In vivo binding affinity to GlyT1 in ddY mouse brain hippocampus at 33.3 kBq, iv after 60 mins in presence of N-Me-SSR504734 2 mg/kg, iv administered 15 mins prior to compound administration relative to control; type: functional, organism-based; design: dose 2 mg/kg; settings: tested as the 125I-labelled form
Summary of the method: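 Male ddY mice (6 W, 30–35 g) were given blocker 2 mg/kg iv in 30% DMSO/saline 15 min before [125I] tracer (ca. 33.3 kBq, 0.1 mL, tail vein). Killed 60 min after tracer injection. Brain dissected into regions including hippocampus, weighed and gamma counted, giving % dose/g and region-to-blood ratio versus control. Mean ± SD, n = 5–6; Kruskal–Wallis with Dunn's post-test.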

[12] = molecular target: T1, Sodium- and chloride-dependent glycine transporter 1 (Rattus norvegicus); test: Binding affinity to GlyT1 in rat brain thalamus at 0.03 to 0.04 nM preincubated for 20 mins in binding buffer before compound addition measured after 30 mins by autoradiography in presence of 0.01 mM GlyT1 inhibitor ALX5407 relative to control; type: tissue-based; settings: tested as the 125I-labelled form
[13] = molecular target: T1, Sodium- and chloride-dependent glycine transporter 1 (Rattus norvegicus); test: Binding affinity to GlyT1 in rat brain medullary region at 0.03 to 0.04 nM preincubated for 20 mins in binding buffer before compound addition measured after 30 mins by autoradiography in presence of 1 mM GlyT1 substrate glycine relative to control; type: tissue-based; settings: tested as the 125I-labelled form; summary of the method: as §2
[14] = molecular target: T1, Sodium- and chloride-dependent glycine transporter 1 (Rattus norvegicus); test: Binding affinity to GlyT1 in rat brain hippocampus at 0.03 to 0.04 nM preincubated for 20 mins in binding buffer before compound addition measured after 30 mins by autoradiography in presence of 0.01 mM NMDA receptor glycine site antagonist L-701,324 relative to control; type: tissue-based; settings: tested as the 125I-labelled form; summary of the method: as §2
[15] = molecular target: T1, Sodium- and chloride-dependent glycine transporter 1 (Rattus norvegicus); test: Binding affinity to GlyT1 in rat brain cerebellum at 0.03 to 0.04 nM preincubated for 20 mins in binding buffer before compound addition measured after 30 mins by autoradiography in presence of 0.01 mM GlyT2 inhibitor ORG25543 relative to control; type: tissue-based; settings: tested as the 125I-labelled form; summary of the method: as §2
[16] = molecular target: T1, Sodium- and chloride-dependent glycine transporter 1 (Rattus norvegicus); test: Binding affinity to GlyT1 in rat brain midbrain at 0.03 to 0.04 nM preincubated for 20 mins in binding buffer before compound addition measured after 30 mins by autoradiography in presence of 0.01 mM GlyT1 inhibitor ALX5407 relative to control; type: tissue-based; settings: tested as the 125I-labelled form; summary of the method: as §2

SMILES	Drug uptake (Intestine) [% ID/g]	Activity (Mus musculus [1]) [%]	Drug uptake (Stomach [2]) [% ID/g]	Activity (Mus musculus [3]) [%]	Drug uptake (Liver [4]) [% ID/g]	Drug uptake (Liver [5]) [% ID/g]	Drug uptake (Stomach [6]) [% ID/g]	Activity [7] [%]	Activity (Mus musculus [8])	Activity [9] [%]	Activity (Mus musculus [10])	Activity (Mus musculus [11])	Activity [12] [%]	Activity [13] [%]	Activity [14] [%]	Activity [15] [%]	Activity [16] [%]
CN1CCCC[C@H]1[C@@H](NC(=O)c1cccc(C(F)(F)F)c1[125I])c1ccccc1	0.81	56	12.73	48	16.04	9.25	0.83	–	–	–	–	–	–	–	–	–	–
CN1CCCC[C@H]1[C@@H](NC(=O)c1cccc(C(F)(F)F)c1I)c1ccccc1	–	–	–	–	–	–	–	20.6	inactive	47.6	inactive	Active	33.2	104	90.9	124	36.2
